The source made the active and inactive calls. The rule behind the calls is not given here.
Tests used:
Type in all cases: cell-based
[1] = biological target: Histone-lysine N-methyltransferase EZH2 (Homo sapiens) (UniProt Q15910); assay: Inhibition of EZH2 in human A549 cells assessed as increase in TNF-alpha-induced TGFA level for 24 hrs by multiplexing laser bead assay
How it was run: (§1)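 A549 cells were pretreated with vehicle or UNC1999 over two four-day cycles at 2 μM. They were seeded at 3×10^4/well, rested for 4 h, then exposed for 24 h to no stimulus, 5 μg/ml E. coli LPS or 10 U/ml TNFα. Secreted cytokines in the supernatants were quantified by a 41-plex laser bead assay.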

[2] = biological target: Histone-lysine N-methyltransferase EZH2 (Homo sapiens) (UniProt Q15910); assay: Inhibition of EZH2 in human A549 cells assessed as increase in LPS-induced IL-8 level for 24 hrs by ELISA
How it was run: (§2)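 A549 cells were pretreated for two four-day cycles with 2 μM UNC1999 or with DMSO. They were seeded at 3×10^4/well, allowed to settle for 4 h, then given the indicated concentrations of IFNγ, IL1β, LPS or TNFα for 24 h. Secreted IL6, IL8 or CXCL10 in the supernatant was measured by ELISA in duplicate. n = 3; ANOVA followed by Fisher test.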

[3] = biological target: Histone-lysine N-methyltransferase EZH2 (Homo sapiens) (UniProt Q15910); assay: Inhibition of EZH2 in human A549 cells assessed as effect on HPRT mRNA level after 6 hrs by RT-PCR analysis in presence of IFN-gamma
How it was run: (§3)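 Cells were treated for two four-day cycles with 2 μM GSK343 or UNC1999, then left untreated or stimulated with human IFNγ for 6 h. mRNA was measured by reverse transcription quantitative PCR and normalized to β-actin. Three biological replicates were run per treatment group.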

[4] = biological target: Histone-lysine N-methyltransferase EZH2 (Homo sapiens) (UniProt Q15910); assay: Inhibition of EZH2 in human A549 cells assessed as increase in LPS-induced PDGFA level for 24 hrs by multiplexing laser bead assay; how it was run: as §1
[5] = biological target: Histone-lysine N-methyltransferase EZH2 (Homo sapiens) (UniProt Q15910); assay: Inhibition of EZH2 in human A549 cells assessed as increase in TNFalpha-induced CXCL10 level for 24 hrs by ELISA; how it was run: as §2
[6] = biological target: Histone-lysine N-methyltransferase EZH2 (Homo sapiens) (UniProt Q15910); assay: Inhibition of EZH2 in human A549 cells assessed as increase in LPS-induced IL-6 level for 24 hrs by ELISA; how it was run: as §2
[7] = biological target: Histone-lysine N-methyltransferase EZH2 (Homo sapiens) (UniProt Q15910); assay: Inhibition of EZH2 in human ASPC1 cells assessed as effect on PITX2 mRNA level after 6 hrs by RT-PCR analysis; how it was run: as §3
[8] = biological target: Histone-lysine N-methyltransferase EZH2 (Homo sapiens) (UniProt Q15910); assay: Inhibition of EZH2 in human ASPC1 cells assessed as effect on HPRT mRNA level after 6 hrs by RT-PCR analysis; how it was run: as §3
[9] = biological target: Histone-lysine N-methyltransferase EZH2 (Homo sapiens) (UniProt Q15910); assay: Inhibition of EZH2 in human MCF7 cells assessed as effect on PITX2 mRNA level after 6 hrs by RT-PCR analysis in presence of IFN-gamma
How it was run: (§4)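 Cells pretreated for two 4-day cycles with 2 µM GSK343 or UNC1999, then left unstimulated or given human IFNγ for 6 h. RNA reverse-transcribed and measured by quantitative PCR, normalized to β-actin. Three biological replicates per treatment group.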

[10] = biological target: Histone-lysine N-methyltransferase EZH2 (Homo sapiens) (UniProt Q15910); assay: Inhibition of EZH2 in human HeLa cells assessed as effect on HPRT mRNA level after 6 hrs by RT-PCR analysis; how it was run: as §3
[11] = biological target: Histone-lysine N-methyltransferase EZH2 (Homo sapiens) (UniProt Q15910); assay: Inhibition of EZH2 in human MCF7 cells assessed as effect on HPRT mRNA level after 6 hrs by RT-PCR analysis in presence of IFN-gamma; how it was run: as §3
[12] = biological target: Histone-lysine N-methyltransferase EZH2 (Homo sapiens) (UniProt Q15910); assay: Inhibition of EZH2 in human HeLa cells assessed as decrease in H3K27me3 levels at 2 uM after 6 hrs by Western blot analysis
[13] = biological target: Histone-lysine N-methyltransferase EZH2 (Homo sapiens) (UniProt Q15910); assay: Inhibition of EZH2 in human A549 cells assessed as increase in TNF-alpha-induced IL-6 level for 24 hrs by ELISA; how it was run: as §2
[14] = biological target: Histone-lysine N-methyltransferase EZH2 (Homo sapiens) (UniProt Q15910); assay: Inhibition of EZH2 in human AsPC1 cells assessed as decrease in H3K27me3 levels at 2 uM after 6 hrs by Western blot analysis
[15] = biological target: Histone-lysine N-methyltransferase EZH2 (Homo sapiens) (UniProt Q15910); assay: Inhibition of EZH2 in human A549 cells assessed as increase in LPS-induced IL-6 level for 24 hrs by multiplexing laser bead assay; how it was run: as §1
[16] = biological target: Histone-lysine N-methyltransferase EZH2 (Homo sapiens) (UniProt Q15910); assay: Inhibition of EZH2 in human A549 cells assessed as increase in TNF-alpha-induced PDGFA level for 24 hrs by multiplexing laser bead assay; how it was run: as §1
[17] = biological target: Histone-lysine N-methyltransferase EZH2 (Homo sapiens) (UniProt Q15910); assay: Inhibition of EZH2 in human ASPC1 cells assessed as effect on IRF1 mRNA level after 6 hrs by RT-PCR analysis; how it was run: as §3
[18] = biological target: Histone-lysine N-methyltransferase EZH2 (Homo sapiens) (UniProt Q15910); assay: Inhibition of EZH2 in human A549 cells assessed as increase in TNF-alpha-induced CXCL-10 level for 24 hrs by multiplexing laser bead assay; how it was run: as §1
[19] = biological target: Histone-lysine N-methyltransferase EZH2 (Homo sapiens) (UniProt Q15910); assay: Inhibition of EZH2 in human MCF7 cells assessed as increase in IFN-gamma-induced SUZ12-repressed ISGs mRNA level after 6 hrs by RT-PCR analysis; how it was run: as §4
[20] = biological target: Histone-lysine N-methyltransferase EZH2 (Homo sapiens) (UniProt Q15910); assay: Inhibition of EZH2 in human ASPC1 cells assessed as effect on IRF1 mRNA level after 6 hrs by RT-PCR analysis in presence of IFN-gamma; how it was run: as §3
[21] = biological target: Histone-lysine N-methyltransferase EZH2 (Homo sapiens) (UniProt Q15910); assay: Inhibition of EZH2 in human A549 cells assessed as increase in TNF-alpha-induced CXCL-1 level for 24 hrs by multiplexing laser bead assay; how it was run: as §1
[22] = biological target: Histone-lysine N-methyltransferase EZH2 (Homo sapiens) (UniProt Q15910); assay: Inhibition of EZH2 in human MCF7 cells assessed as effect on HPRT mRNA level after 6 hrs by RT-PCR analysis; how it was run: as §3
[23] = biological target: Histone-lysine N-methyltransferase EZH2 (Homo sapiens) (UniProt Q15910); assay: Inhibition of EZH2 in human A549 cells assessed as effect on IRF1 mRNA level after 6 hrs by RT-PCR analysis; how it was run: as §3
[24] = biological target: Histone-lysine N-methyltransferase EZH2 (Homo sapiens) (UniProt Q15910); assay: Inhibition of EZH2 in human A549 cells assessed as increase in LPS-induced CCL-5 level for 24 hrs by multiplexing laser bead assay; how it was run: as §1
[25] = biological target: Histone-lysine N-methyltransferase EZH2 (Homo sapiens) (UniProt Q15910); assay: Inhibition of EZH2 in human A549 cells assessed as increase in TNF-alpha-induced CCL7 level for 24 hrs by multiplexing laser bead assay; how it was run: as §1
[26] = biological target: Histone-lysine N-methyltransferase EZH2 (Homo sapiens) (UniProt Q15910); assay: Inhibition of EZH2 in human ASPC1 cells assessed as effect on HPRT mRNA level after 6 hrs by RT-PCR analysis in presence of IFN-gamma; how it was run: as §3
[27] = biological target: Histone-lysine N-methyltransferase EZH2 (Homo sapiens) (UniProt Q15910); assay: Inhibition of EZH2 in human A549 cells assessed as effect on IRF1 mRNA level after 6 hrs by RT-PCR analysis in presence of IFN-gamma; how it was run: as §3

Histone-lysine N-methyltransferase EZH2 (Homo sapiens), sequence (Q15910 whole entry, looked up): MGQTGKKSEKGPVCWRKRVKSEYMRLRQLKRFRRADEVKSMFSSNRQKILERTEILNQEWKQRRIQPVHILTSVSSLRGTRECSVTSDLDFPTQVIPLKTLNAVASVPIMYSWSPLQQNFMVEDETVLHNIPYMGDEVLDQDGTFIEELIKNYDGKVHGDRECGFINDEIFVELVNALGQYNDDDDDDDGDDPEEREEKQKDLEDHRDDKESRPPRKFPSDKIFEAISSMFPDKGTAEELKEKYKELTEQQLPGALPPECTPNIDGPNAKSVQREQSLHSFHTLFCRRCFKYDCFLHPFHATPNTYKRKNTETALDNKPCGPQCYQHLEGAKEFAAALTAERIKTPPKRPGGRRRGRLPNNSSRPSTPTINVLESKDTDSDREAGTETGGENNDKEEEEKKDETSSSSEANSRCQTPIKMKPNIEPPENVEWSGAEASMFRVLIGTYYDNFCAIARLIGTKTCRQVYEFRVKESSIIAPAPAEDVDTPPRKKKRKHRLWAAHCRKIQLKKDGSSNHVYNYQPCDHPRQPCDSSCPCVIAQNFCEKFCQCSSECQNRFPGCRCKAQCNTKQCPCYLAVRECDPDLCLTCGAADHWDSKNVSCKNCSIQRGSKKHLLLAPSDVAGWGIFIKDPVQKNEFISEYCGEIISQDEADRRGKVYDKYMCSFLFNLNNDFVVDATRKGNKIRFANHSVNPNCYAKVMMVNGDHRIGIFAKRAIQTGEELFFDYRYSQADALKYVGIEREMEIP

CCCc1cc(C)[nH]c(=O)c1CNC(=O)c1cc(-c2ccc(N3CCN(C(C)C)CC3)nc2)cc2c1cnn2C(C)C
inhibition [1]: Active
inhibition [2]: Active
inhibition [3]: inactive
inhibition [4]: Active
inhibition [5]: Active
inhibition [6]: Active
inhibition [7]: inactive
inhibition [8]: inactive
inhibition [9]: inactive
inhibition [10]: inactive
inhibition [11]: inactive
inhibition [12]: Active
inhibition [13]: Active
inhibition [14]: Active
inhibition [15]: Active
inhibition [16]: Active
inhibition [17]: inactive
inhibition [18]: Active
inhibition [19]: Active
inhibition [20]: inactive
inhibition [21]: Active
inhibition [22]: inactive
inhibition [23]: inactive
inhibition [24]: Active
inhibition [25]: Active
inhibition [26]: inactive
inhibition [27]: inactive

Reference: ChEMBL document CHEMBL5674868, “Cancer Cells Hijack PRC2 to Modify Multiple Cytokine Pathways” (PLoS One, 2015)
